In ChEMBL document CHEMBL1136257, “New highly active taxoids from 9beta-dihydrobaccatin-9,10-acetals. Part 3” (Bioorg Med Chem Lett, 2003):
In brackets after ≈: the same amount, converted by molar mass.

Key:
[1] = tested on: Mus musculus; test: Maximum rate of body weight loss was determined in mice inoculated with B16 melanoma BL6 cells sc at a dose 12 mg/kg by intravenous administration; assay type: functional
In short: (§1)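 On day 0, B16 melanoma BL6 cells (cultured line) were implanted subcutaneously into C57BL/6 mice, six per group. A single iv or oral dose was given on day 4, and body weight was followed. BWLmax (%) is the maximum rate of body weight loss; a value below 0 means no loss.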

[2] = Solubility of compound in JP1 at pH 1.2 using UV assay; assay type: physicochemical; settings: JP1, pH 1.2
[3] = tested on: Mus musculus; test: Mean tumor weight was determined in mice inoculated with B16 melanoma BL6 cells sc at a dose 12 mg/kg iv [IR (%) = (1-TWt/TWc)*100]; assay type: functional
In short: (§2)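 C57BL/6 mice (six per group) received subcutaneous B16 melanoma BL6 cells on day 0 and a single iv or oral dose on day 4. Tumors were excised and weighed on day 15. Inhibition rate IR (%) = (1 − mean treated tumor weight/mean control tumor weight) × 100.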

[4] = tested on: Mus musculus; test: Mortality rate in mice inoculated with B16 melanoma BL6 cells sc at a dose 8 mg/kg by peroral administration; 0/6; assay type: functional; settings: route oral
[5] = tested on: Mus musculus; test: Mortality was determined in mice inoculated with B16 melanoma BL6 cells sc at a dose 18 mg/kg by peroral administration; 2/6; assay type: functional; settings: route oral
[6] = tested on: Mus musculus; test: Mean tumor weight was determined in mice inoculated with B16 melanoma BL6 cells sc at a dose 8 mg/kg po [IR (%) = (1-TWt/TWc)*100]; assay type: functional; in short: as §2
[7] = Solubility of compound in JP2 at pH 6.8 using UV assay; assay type: physicochemical; settings: JP2, pH 6.8
[8] = tested on: PC-6; test: Cytotoxic activity against human lung cancer PC-6 cell line; assay type: functional
In short: (§3)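 Growth inhibition (IC50) of mouse leukemia P388 and human lung cancer PC-6 and PC-12 cells after 72 h continuous exposure to compound; IC50 taken as the concentration giving 50% growth inhibition.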

[9] = tested on: Mus musculus; test: Mortality rate in mice inoculated with B16 melanoma BL6 cells sc at a dose 12 mg/kg by intravenous administration; 0/6; assay type: functional
[10] = tested on: Mus musculus; test: Maximum rate of body weight loss was determined in mice inoculated with B16 melanoma BL6 cells sc at a dose 12 mg/kg by peroral administration; assay type: functional; settings: route oral; in short: as §1
[11] = tested on: Mus musculus; test: Maximum rate of body weight loss was determined in mice inoculated with B16 melanoma BL6 cells sc at a dose 18 mg/kg by peroral administration; assay type: functional; settings: route oral; in short: as §1
[12] = tested on: Mus musculus; test: Mean tumor weight was determined in mice inoculated with B16 melanoma BL6 cells sc at a dose 18 mg/kg po [IR (%) = (1-TWt/TWc)*100]; assay type: functional; in short: as §2
[13] = tested on: Mus musculus; test: Mortality rate in mice inoculated with B16 melanoma BL6 cells sc at a dose 18 mg/kg by intravenous administration; 0/6; assay type: functional
[14] = Solubility in water using UV assay; assay type: physicochemical
[15] = tested on: Mus musculus; test: Mean tumor weight was determined in mice inoculated with B16 melanoma BL6 cells sc at a dose 12 mg/kg po [IR (%) = (1-TWt/TWc)*100]; assay type: functional; in short: as §2
[16] = tested on: PC-12; test: Cytotoxic activity against human lung cancer PC-12 cell line
[17] = tested on: Mus musculus; test: Maximum rate of body weight loss was determined in mice inoculated with B16 melanoma BL6 cells sc at a dose 8 mg/kg by peroral administration; assay type: functional; settings: route oral; in short: as §1
[18] = tested on: Mus musculus; test: Mortality was determined in mice inoculated with B16 melanoma BL6 cells sc at a dose 12 mg/kg by peroral administration; 0/6; assay type: functional; settings: route oral
[19] = tested on: P388; test: Cytotoxic activity against mouse leukemia P388 cell line; assay type: functional; in short: as §3
[20] = tested on: Mus musculus; test: Mortality was determined in mice inoculated with B16 melanoma BL6 cells sc at a dose 12 mg/kg by intravenous administration; 0/6; assay type: functional
[21] = tested on: Mus musculus; test: Mortality was determined in mice inoculated with B16 melanoma BL6 cells sc at a dose 18 mg/kg by peroral administration; 0/6; assay type: functional; settings: route oral
[22] = tested on: Mus musculus; test: Mortality was determined in mice inoculated with B16 melanoma BL6 cells sc at a dose 18 mg/kg by intravenous administration; 0/6; assay type: functional
[23] = tested on: Mus musculus; test: Maximum rate of body weight loss was determined in mice inoculated with B16 melanoma BL6 cells sc at a dose 5.3 mg/kg by intravenous administration; assay type: functional; in short: as §1
[24] = tested on: Mus musculus; test: Mortality was determined in mice inoculated with B16 melanoma BL6 cells sc at a dose 8 mg/kg by peroral administration; 0/6; assay type: functional; settings: route oral
[25] = tested on: Mus musculus; test: Mean tumor weight was determined in mice inoculated with B16 melanoma BL6 cells sc at a dose 27 mg/kg po [IR (%) = (1-TWt/TWc)*100]; assay type: functional; in short: as §2
[26] = tested on: Mus musculus; test: Mean tumor weight was determined in mice inoculated with B16 melanoma BL6 cells sc at a dose 18 mg/kg iv [IR (%) = (1-TWt/TWc)*100]; assay type: functional; in short: as §2
[27] = tested on: Mus musculus; test: Mortality was determined in mice inoculated with B16 melanoma BL6 cells sc at a dose 8 mg/kg by intravenous administration; 0/6; assay type: functional
[28] = tested on: Mus musculus; test: Maximum rate of body weight loss was determined in mice inoculated with B16 melanoma BL6 cells sc at a dose 27 mg/kg by peroral administration; assay type: functional; settings: route oral; in short: as §1
[29] = tested on: Mus musculus; test: Mortality was determined in mice inoculated with B16 melanoma BL6 cells sc at a dose 5.3 mg/kg by intravenous administration; 0/6; assay type: functional
[30] = tested on: Mus musculus; test: Mean tumor weight was determined in mice inoculated with B16 melanoma BL6 cells sc at a dose 8 mg/kg iv [IR (%) = (1-TWt/TWc)*100]; assay type: functional; in short: as §2
[31] = tested on: Mus musculus; test: Maximum rate of body weight loss was determined in mice inoculated with B16 melanoma BL6 cells sc at a dose 8 mg/kg by intravenous administration; assay type: functional; in short: as §1
[32] = tested on: Mus musculus; test: Mean tumor weight was determined in mice inoculated with B16 melanoma BL6 cells sc at a dose 5.3 mg/kg iv [IR (%) = (1-TWt/TWc)*100]; assay type: functional; in short: as §2
[33] = tested on: Mus musculus; test: Maximum rate of body weight loss was determined in mice inoculated with B16 melanoma BL6 cells sc at a dose 18 mg/kg by intravenous administration; assay type: functional; in short: as §1
[34] = tested on: Mus musculus; test: Mortality was determined in mice inoculated with B16 melanoma BL6 cells sc at a dose 27 mg/kg by peroral administration; 0/6; assay type: functional; settings: route oral

| SMILES | BWLmax [1] | solubility [2] | IR [3] | IR [6] | solubility [7] | GI50 [8] | BWLmax [10] | BWLmax [11] | IR [12] | solubility [14] | IR [15] | GI50 [16] | BWLmax [17] | Mortality [18] | GI50 [19] | other results |
| --- | --- | --- | --- | --- | --- | --- | --- | --- | --- | --- | --- | --- | --- | --- | --- | --- |
| CC(=O)O[C@@]12CO[C@@H]1CC[C@@]1(C)[C@@H]3O[C@H](CN4CCOCC4)O[C@@H]3C3=C(C)[C@@H](OC(=O)[C@](C)(O)[C@@H](NC(=O)OC(C)(C)C)c4ccccn4)C[C@@](O)([C@@H](OC(=O)c4ccccc4)[C@@H]12)C3(C)C | 13.5% | 1800 µg/mL (≈ 1960 µM) | 96.4% | 42.2% | 5 µg/mL (≈ 5.43 µM) | 0.11 ng/mL (≈ 0.00012 µM) | <0% | 18.1% | 98% | 6 µg/mL (≈ 6.52 µM) | 92.2% | 0.06 ng/mL (≈ 6.52e-05 µM) | <0% | 0 | 0.12 ng/mL (≈ 0.00013 µM) | Mortality [4]: 0; Mortality [5]: 2; Mortality [9]: 0; Mortality [13]: 0 |
| CC(=O)O[C@@]12CO[C@@H]1CC[C@@]1(C)[C@@H]3O[C@H](CN4CCOCC4)O[C@@H]3C3=C(C)[C@@H](OC(=O)[C@H](O)[C@@H](NC(=O)OC(C)(C)C)c4ccccn4)C[C@@](O)([C@@H](OC(=O)c4ccccc4)[C@@H]12)C3(C)C | <0% | 1700 µg/mL (≈ 1880 µM) | 94.4% | 27.2% | 11 µg/mL (≈ 12.1 µM) | 0.39 ng/mL (≈ 0.00043 µM) | <0% | 0.3% | 93.3% | 14 µg/mL (≈ 15.5 µM) | 84.9% | 0.21 ng/mL (≈ 0.000232 µM) | <0% | 0 | 0.18 ng/mL (≈ 0.000199 µM) | Mortality [20]: 0; Mortality [21]: 0; Mortality [22]: 0; BWLmax [23]: <0%; Mortality [24]: 0; IR [25]: 97.3%; IR [26]: 95.6%; Mortality [27]: 0; BWLmax [28]: 4.5%; Mortality [29]: 0; IR [30]: 87.2%; BWLmax [31]: <0%; IR [32]: 62.4%; BWLmax [33]: 3.7%; Mortality [34]: 0 |
| CC(=O)O[C@H]1C(=O)[C@@]2(C)[C@H]([C@H](OC(=O)c3ccccc3)[C@]3(O)C[C@H](OC(=O)[C@H](O)[C@@H](NC(=O)c4ccccc4)c4ccccc4)C(C)=C1C3(C)C)[C@]1(OC(C)=O)CO[C@@H]1C[C@@H]2O [PACLITAXEL] | – | – | – | – | – | 1.27 ng/mL (≈ 0.00149 µM) | – | – | – | – | – | 539 ng/mL (≈ 0.631 µM) | – | – | 2.93 ng/mL (≈ 0.00343 µM) | – |
| CC(=O)O[C@@]12CO[C@@H]1CC[C@@]1(C)[C@@H]3O[C@H](CN4CCOCC4)O[C@@H]3C3=C(C)[C@@H](OC(=O)[C@H](O)[C@@H](NC(=O)OC(C)(C)C)c4ccccc4)C[C@@](O)([C@@H](OC(=O)c4ccccc4)[C@@H]12)C3(C)C | – | 1200 µg/mL (≈ 1330 µM) | – | – | < 4 µg/mL | 0.38 ng/mL (≈ 0.00042 µM) | – | – | – | < 4 µg/mL | – | 0.02 ng/mL (≈ 2.21e-05 µM) | – | – | 0.02 ng/mL (≈ 2.21e-05 µM) | – |
